According to ChEMBL document CHEMBL1134791, “2- and 3-substituted 1,4-naphthoquinone derivatives as subversive substrates of trypanothione reductase and lipoamide dehydrogenase from Trypanosoma cruzi: synthesis and correlation between redox cycling activities and in vitro cytotoxicity” (J Med Chem, 2001):
The source made the active and inactive calls. No cut-off for these calls is given here.

Tests used:
Trypanosoma cruzi [1] = experiment: Ratio of cytochrome c reduction and NADH oxidation by TcLipDH (Trypanosoma cruzi lipoamide dehydrogenase) at 50 uM concentration, in cytochrome c assay
Summary of the method: (§1)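 T. cruzi or pig heart LipDH in 50 mM potassium phosphate pH 7.0 with 100 µM NADH, 50 µM cytochrome c and 50 µM naphthoquinone at 31 °C. Cytochrome c reduction read at 550 nm; NADH oxidation measured at 340 nm in the same conditions without cytochrome c. One-electron reduction % = cytochrome c rate ÷ (2 × NADH rate). At least duplicate.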

[2] = target: T1, Dihydrolipoyl dehydrogenase, mitochondrial (Sus scrofa) (UniProt P09623); experiment: Ratio of cytochrome c reduction and NADH oxidation by pig heart LipDH (lipoamide dehydrogenase) at 50 uM concentration, in cytochrome c assay; summary of the method: as §1
T1 sequence (whole entry): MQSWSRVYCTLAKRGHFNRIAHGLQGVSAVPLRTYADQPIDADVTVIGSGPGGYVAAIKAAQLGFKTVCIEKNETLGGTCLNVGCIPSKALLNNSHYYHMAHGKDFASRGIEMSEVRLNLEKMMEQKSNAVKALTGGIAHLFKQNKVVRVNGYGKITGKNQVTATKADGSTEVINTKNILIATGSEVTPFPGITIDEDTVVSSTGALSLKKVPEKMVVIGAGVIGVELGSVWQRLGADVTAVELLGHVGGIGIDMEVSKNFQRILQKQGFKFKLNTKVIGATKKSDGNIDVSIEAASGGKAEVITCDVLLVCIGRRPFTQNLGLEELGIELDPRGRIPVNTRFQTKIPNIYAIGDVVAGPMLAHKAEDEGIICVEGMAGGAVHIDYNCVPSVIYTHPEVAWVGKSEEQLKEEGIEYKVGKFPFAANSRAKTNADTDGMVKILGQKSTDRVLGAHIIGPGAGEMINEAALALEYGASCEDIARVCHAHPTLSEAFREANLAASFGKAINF

Leishmania donovani = experiment: In vitro antiparasitic activity against Leishmania donovani was tested by sigmoidal regression analysis; type: functional
Summary of the method: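 Mouse peritoneal macrophages (female CD1, starch-elicited, harvested 24 h) infected with L. donovani amastigotes (strain MHOM/ET/67/L82, hamster spleen) or T. cruzi Y-strain trypomastigotes (5:1, from MDCK overlay). Infected cells exposed to a 3-fold dilution series in quadruplicate for 5 days (L. donovani) or 3 days (T. cruzi). Giemsa-stained slides scored for % macrophages cleared of amastigotes versus untreated cultures. ED50 by sigmoidal regression.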

[3] = target: T1, Dihydrolipoyl dehydrogenase, mitochondrial (Sus scrofa); experiment: The second order rate constant of the pig heart LipDH (lipoamide dehydrogenase) catalyzed NADH oxidation.
Summary of the method: (§2)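 Recombinant T. cruzi LipDH (E. coli, purified) or pig heart LipDH, 0.1–2.5 µg/mL. Buffer was 50 mM potassium phosphate, 1 mM EDTA, pH 7.0, with 100 µM NADH and naphthoquinone at 10 µM–1.2 mM; all assays carried equal DMSO. Run at 31 °C, started with enzyme, NADH decrease followed at 340 nm. Km and Vmax from Lineweaver–Burk plots. At least duplicate.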

[4] = system: Dihydrolipoyl dehydrogenase (Trypanosoma cruzi); experiment: The second order rate constant of the TcLipDH (Trypanosoma cruzi lipoamide dehydrogenase) catalyzed NADH oxidation.
[5] = target: Trypanothione reductase (Trypanosoma cruzi) (UniProt P28593); experiment: Rate of NADPH oxidation by TcTR in presence of 100 uM NQ was determined in comparison to intrinsic oxidase activity
Summary of the method: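 Quinone reductase activity of recombinant TcTR measured as NADPH oxidation at 340 nm. Buffer was 20 mM Hepes, 1 mM EDTA, 0.15 M KCl, pH 7.25, with 250 µM NADPH at 25 °C. Rate with naphthoquinone (100 µM for line 8, 25 µM for line 9) divided by intrinsic oxidase rate of enzyme plus NADPH alone. Mean of at least two measurements.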

Trypanosoma cruzi [6] = experiment: The Michaelis-Menten constant for NADH oxidation by TcLipDH (Trypanosoma cruzi lipoamide dehydrogenase)
Trypanosoma cruzi [7] = experiment: The second order rate constant of the TcLipDH (Trypanosoma cruzi lipoamide dehydrogenase) catalyzed NADH oxidation.
Summary of the method: (§3)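 Recombinant TcLipDH expressed in E. coli, 0.1–2.5 µg/mL. 50 mM potassium phosphate, 1 mM EDTA, pH 7.0, 31 °C, with 100 µM NADH and naphthoquinone varied from 10 µM to 1.2 mM. DMSO was constant in all assays. NADH decrease followed at 340 nm. Km, Vmax and kcat came from Lineweaver-Burk plots, with kcat/Km derived. At least duplicate.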

Trypanosoma cruzi [8] = experiment: Vmax is the maximum velocity of the TcLipDH (Trypanosoma cruzi lipoamide dehydrogenase) catalyzed NADH oxidation; summary of the method: as §3
[9] = target: T1, Dihydrolipoyl dehydrogenase, mitochondrial (Sus scrofa); experiment: Second order rate constant of the pig heart LipDH (lipoamide dehydrogenase) catalyzed NADH oxidation.; summary of the method: as §2
[10] = target: T1, Dihydrolipoyl dehydrogenase, mitochondrial (Sus scrofa); experiment: Ratio of cytochrome c reduction and NADH oxidation by pig heart LipDH (pig heart lipoamide dehydrogenase) at 50 uM concentration, cytochrome c assay; summary of the method: as §1
[11] = target: Trypanothione reductase (Trypanosoma cruzi) (UniProt P28593); experiment: The second order rate constant of the TcTR (Trypanosoma cruzi trypanothione reductase) catalyzed […].
Summary of the method: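 Recombinant TcTR (0.6 U) in 20 mM Hepes, 1 mM EDTA, 0.15 M KCl, pH 7.25 at 22 °C, with 200 µM NADPH and naphthoquinone at five concentrations (0–100 µM) in 1% DMSO. NADPH oxidation at 340 nm; intrinsic oxidase rate not subtracted. Km and Vmax from nonlinear Michaelis–Menten fit; kcat and kcat/Km calculated.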

Trypanosoma brucei [12] = experiment: In vitro antiparasitic activity against Trypanosoma brucei was tested by sigmoidal regression analysis at 30 uM; IA is inactive; type: functional, organism-based
Summary of the method: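 T. b. brucei S427 bloodstream trypomastigotes at 2 × 10⁵/mL in HMI-18 medium, in triplicate, with a 3-fold dilution series starting at 30 µM. Incubated 3 days at 37 °C in 5% CO₂. Pentamidine served as positive control. Viability read by tetrazolium colorimetric assay on day 3. ED50 by sigmoidal regression.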

Trypanosoma brucei [13] = experiment: In vitro antiparasitic activity against Trypanosoma brucei was tested by sigmoidal regression analysis
Trypanosoma cruzi [14] = experiment: The second oder rate constant of the TcLipDH (Trypanosoma cruzi lipoamide dehydrogenase) catalyzed NADH oxidation.; summary of the method: as §2
Trypanosoma cruzi [15] = system: Trypanosoma cruzi

Chain of Trypanothione reductase (Trypanosoma cruzi) (P28593 whole entry, looked up): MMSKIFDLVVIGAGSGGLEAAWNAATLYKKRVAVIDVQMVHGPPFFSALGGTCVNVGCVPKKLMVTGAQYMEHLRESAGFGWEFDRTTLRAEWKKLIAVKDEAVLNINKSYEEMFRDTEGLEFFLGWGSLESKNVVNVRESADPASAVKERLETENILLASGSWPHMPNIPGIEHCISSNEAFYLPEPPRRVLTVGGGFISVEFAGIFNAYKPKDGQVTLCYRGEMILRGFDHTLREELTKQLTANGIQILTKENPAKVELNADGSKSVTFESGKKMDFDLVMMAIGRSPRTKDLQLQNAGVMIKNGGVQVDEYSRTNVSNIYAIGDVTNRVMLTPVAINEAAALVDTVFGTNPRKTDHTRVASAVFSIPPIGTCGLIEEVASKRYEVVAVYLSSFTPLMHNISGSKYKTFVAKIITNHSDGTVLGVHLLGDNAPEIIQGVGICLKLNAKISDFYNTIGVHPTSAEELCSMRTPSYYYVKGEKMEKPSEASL

Row | Compound | k cat/Km [3] | k cat/Km [4] | Reduction (Trypanosoma cruzi [1]) | Reduction [2] | ED50 (Leishmania donovani) | Km (Trypanosoma cruzi [6]) | also measured
1 | CC1=C(CCC(=O)NCCCN2CCN(C)CC2)C(=O)c2ccccc2C1=O | 2.6 10e4 M-1 s-1 | 3 10e4 M-1 s-1 | 1.6% | 0.8% | > 30 µM | – | x fold [5]: 7
2 | CC1=CC(=O)c2c(O)cccc2C1=O | 29 10e4 M-1 s-1 | – | 26.1% | 15.4% | – | 40 µM | k cat/Km (Trypanosoma cruzi [7]): 48 10e4 M-1 s-1; Vmax (Trypanosoma cruzi [8]): 22.9 µM/min/mg
3 | CC1=CC(=O)c2ccccc2C1=O | – | – | 12.7% | 8.1% | – | 170 µM | k cat/Km [9]: 13 10e4 M-1 s-1; k cat/Km [11]: 1 10e4 M-1 s-1; IA (Trypanosoma brucei [12]): inactive
4 | CC1=C(NCCCN2CCN(CCCN)CC2)C(=O)c2ccccc2C1=O | – | – | – | – | – | – | ED50 (Trypanosoma brucei [13]): > 12.5 µM
5 | CC1=C(CCC(=O)NCCCN2CCN(CCCNC(=O)CCC3=C(C)C(=O)c4ccccc4C3=O)CC2)C(=O)c2ccccc2C1=O | – | – | – | – | > 46 µM | – | x fold (Trypanosoma cruzi [15]): 1000 µM; k cat/Km [11]: 4.4 10e4 M-1 s-1

Second part, led by results:

Row | k cat/Km [3] | k cat/Km [4] | Compound | Reduction (Trypanosoma cruzi [1]) | Reduction [2] | ED50 (Leishmania donovani) | Km (Trypanosoma cruzi [6]) | also measured
6 | – | 6.6 10e4 M-1 s-1 | CC1=C(CCC(=O)O)C(=O)c2ccccc2C1=O | 3% | – | > 30 µM | – | k cat/Km [9]: 3.2 10e4 M-1 s-1; Reduction [10]: 0.5%
7 | 2.4 10e4 M-1 s-1 | 10.2 10e4 M-1 s-1 | CC1=C(CCC(=O)O)C(=O)c2c(O)cccc2C1=O | 6.6% | 1.6% | 72 µM | – | –
8 | 3.5 10e4 M-1 s-1 | – | CC1=C(CCCNC(=O)OC(C)(C)C)C(=O)c2c(O)cccc2C1=O | – | – | 10 µM | 30 µM | k cat/Km (Trypanosoma cruzi [14]): 23 10e4 M-1 s-1; Vmax (Trypanosoma cruzi [8]): 8.24 µM/min/mg
9 | 3.4 10e4 M-1 s-1 | 8.4 10e4 M-1 s-1 | CC1=C(CCCNC(=O)OC(C)(C)C)C(=O)c2ccccc2C1=O | – | – | 29.4 µM | – | –
